Source: the EternaBench riboswitch data

Key:
[1] = system: MS2 coat protein; experiment: apparent Kd, MS2 coat protein; higher = weaker binding; RNA-MaP array; theophylline 2 mM where present
Method in brief: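 Apparent Kd: the median of filtered binding-curve fits from single clusters. Designs were transcribed on Illumina sequencing-chip clusters by stalled E. coli RNA polymerase and titrated with SNAP-549-labelled MS2 coat protein from 0.7 or 1.5 nM, doubling to 3 µM, in 100 mM Tris-HCl pH 7.5, 80 mM KCl, 4 mM MgCl2, BSA, DTT, yeast tRNA and Tween-20. Each series ran without and then with constant ligand, and green signal was normalised to red-channel RNA signal and control-cluster median Fmax.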

[2] = system: MS2 coat protein; experiment: apparent Kd, MS2 coat protein; higher = weaker binding; RNA-MaP array; conditions: designed as: OFF switch for flavin mononucleotide
Method in brief: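 Designed RNAs were produced on an Illumina sequencing chip by transcription of sequenced DNA templates. Binding to fluorescently labeled MS2 coat protein (1.5 nM to 3 μM) was measured at room temperature with or without input ligand. The apparent Kd is the median of per-cluster binding-curve fits. Designs were excluded when measured on fewer than 10 clusters.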

[3] = designed as: ON switch for theophylline, no ligand
[4] = ligand present: theophylline, designed as: ON switch for theophylline
[5] = designed as: OFF switch for theophylline, no ligand
[6] = ligand present: theophylline, designed as: OFF switch for theophylline

Row | Sequence | apparent Kd [1, 3] [µM] | apparent Kd [1, 4] [µM] | further results
1 | GGGCCCGUAAGCAGGCCCACAGCGGGUGAUACCAGCAAUAAAACUUGCCCUUGGCAGCACACAGCUACAUGAGGAUCACCCAUGU | 0.0365 | 0.0635 | 
2 | AGUGUUAUAACUGAUACCAGACUUUUGCUUAUACAUGAGGAUCACCCAUGUAAAAUGGUUGUCCCUUGGCAGCAGAAAAUACACA | 0.084 | 0.0204 | 
3 | GAACAUGAGGAUCACCCAUGUUAAACAGAUACCAGUGAUAUAAUACACCCUUGGCAGCUGAAGCUGAAUAAUAAUUCCCUCAAGC | 0.012 | 0.0143 | 
4 | UAUAUAUUGAUGGAUACCAGCAGAGAAAACGUUUAUCCUAACAUGAGGAUCACCCAUGUAUGCCCUUGGCAGCUGUUGAUAUAUA |  |  | apparent Kd [1, 5]: 0.0222 µM; apparent Kd [1, 6]: 0.0326 µM
5 | AAAACACAUGAGGAUCACCCAUGUCGUGAUACCAGUCAACAUGAGGACCCUUGGCAGCAUAAAAUGGGUAACAUGAGGAUCACCC |  |  | apparent Kd [1, 5]: 0.0851 µM; apparent Kd [1, 6]: 0.133 µM
6 | AAUAUAAAAUAAAGAAAAUUUAUAUCUGAUACCAGACUCUCAUGGGUCCCUUGGCAGCAGUAACAUGAGGAUCACCCAUGUAUUA | 0.114 | 0.0165 | 
7 | AUUAAUAGUUGUGAUACCAGACUUACAUGAGGAUCACCCAUGUUACUUAAGUGUUUUGAUGUCCCUUGGCAGCACUGUUUAGUUA | 0.0255 | 0.0134 | 
8 | AAUAACAUGAGGAUCACCCAUGUAAAAGAUACCAGAUGCAUGAUGAUCCCUUGGCAGCUUAACGCUGAUUGAUUACAAUCAGCGA | 0.0286 | 0.087 | 
9 | GAUGAACUAUUCGAUACCAGACUACAUGAGGAUCACCCAUGUGUGUCAAUUUCUCAGUCAGUCCCUUGGCAGCGAAUAGUUUAUC |  |  | apparent Kd [1, 5]: 0.0382 µM; apparent Kd [1, 6]: 0.0543 µM
10 | GGCACUCUGUAAGAUACCAGACGUCGGUGCUUACAUGAGGAUCACCCAUGUUGCUUUUUAGUCCCUUGGCAGCUUCGGAUAACCA | 0.121 | 0.147 | 
11 | AUAACAUGAGGAUCACCCAUGUAGAGUGAUACCAGACUACGUAAUGUCCCUUGGCAGCACAAGUAAAGUUACGAAUAUUGAUAGA | 0.193 | 0.0515 | 
12 | CUCUGAGUCCGCAAGGACUCAGAGGCGGAUACCAGCGAGGUCCAUCGCCCUUGGCAGCCGAACAUGAGGAUCACCCAUGUCGGUA | 0.0104 | 0.0148 | 
13 | UUAAGAGGCUAUCCACUUUGAUUUUGUGAUACCAGAAUAAUUUUAUUCCCUUGGCAGCAUGACAUGAGGAUCACCCAUGUGUCUU | 0.0374 | 0.0724 | 
14 | UAAAACAUGAGGAUCACCCAUGUAAUUGAUACCAGAGUGAUGAUCCUCCCUUGGCAGCAAAACGCUGAUUGGAAACAAUCAGCGA | 0.113 | 0.251 | 
15 | UACAUGAGGAUCACCCAUGUAUGAAUAGAUACCAGAUAAAAUAAGGUCCCUUGGCAGCUAGUGAAUCGAGGGUGGGUAUCAUGAU |  |  | apparent Kd [1, 5]: 0.0104 µM; apparent Kd [1, 6]: 0.0108 µM
16 | AUCGCACCUGGUGAUACCAGCGUUUGCUCGCGACAUGAGGAUCACCCAUGUGGCCAGUGAUGCCCUUGGCAGCAUGGGCGGUGCA | 0.282 | 0.0902 | 
17 | UGUAUGUGAUUUGAUACCAGUUCUGCUGGUAAAACAUGAGGAUCACCCAUGUUACUUUGGGACCCUUGGCAGCAAAUCGCAUACU | 0.201 | 0.0139 | 
18 | GGCCGGUGCGCUUUGAAGCGACGGCGUGAUACCAGAUGUAAGAGCGUCCCUUGGCAGCACGUUUACAUGAGGAUCACCCAUGUCU | 0.196 | 0.131 | 
19 | ACAUGAGGAUCACCCAUGUGAAGGCACGAUACCAGCUGAUCCCGUGGCCCUUGGCAGCGUCCGGUUUGGUCCGGCGGAUGAGACG | 0.0241 | 0.0249 | 
20 | AAGGUAUCACAGACAUGGGUGUACUGUGAUACCAGCUAGGAAACUAGCCCUUGGCAGCACAUGAGGAUCACCCAUGUAAGAAUAA |  |  | apparent Kd [1, 5]: 0.0474 µM; apparent Kd [1, 6]: 0.141 µM
21 | AUUCCAUAGGUGCAGUUGUUAAAUGGCGAUACCAGCGUGGAAACACGCCCUUGGCAGCGCCAAAACAUGAGGAUCACCCAUGUUA |  |  | apparent Kd [1, 5]: 0.0958 µM; apparent Kd [1, 6]: 0.186 µM
22 | AACAUGAGGAUCACCCAUGUAAAAUGGGAUACCAGAGACGAAAGUCUCCCUUGGCAGCCCACUGCCUCCUUUACGAAAGUAGAGG | 0.0316 | 0.0182 | 
23 | GUAUGGAUAUUCUCACGCUACAUGAGGAUCACCCAUGUUCUAAGAAGGCGGCGAGGUAGAGCAUCCGAGGAUAUUAGAACUCAG |  |  | apparent Kd ([2]; no ligand): 0.0211 µM; apparent Kd ([2]; ligand present: flavin mononucleotide): 0.076 µM
